The sample as a whole holds a higher share of hits than the screen did.
CHOP inhibitor = blocks CHOP induction under ER stress. CHO-K1 CHOP-promoter luciferase, tunicamycin-induced, 15-18 h. inhibition, % at 10 µM. 3.8% of 220,000 active. AID 2732;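 active = compounds that reduced the stress-induced luciferase reporter signal by more than about 70% of percent inhibition, limit read from the data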;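 also: 0% = tunicamycin plus vehicle and 100% = wells without tunicamycin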
B2AR ag = agonists of human beta-2 adrenergic receptor inducing internalization; P07550; Am2.2-beta2AR cells, FAP receptor internalization, flow cytometry; response, % (test concentration not listed); 0.43% of 340,000 active; AID 504454;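 active = response above a set limit, near 3 SD of response in nonfluorescent compounds, cut at about 42% in these data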
Target sequence (P07550 whole entry, looked up): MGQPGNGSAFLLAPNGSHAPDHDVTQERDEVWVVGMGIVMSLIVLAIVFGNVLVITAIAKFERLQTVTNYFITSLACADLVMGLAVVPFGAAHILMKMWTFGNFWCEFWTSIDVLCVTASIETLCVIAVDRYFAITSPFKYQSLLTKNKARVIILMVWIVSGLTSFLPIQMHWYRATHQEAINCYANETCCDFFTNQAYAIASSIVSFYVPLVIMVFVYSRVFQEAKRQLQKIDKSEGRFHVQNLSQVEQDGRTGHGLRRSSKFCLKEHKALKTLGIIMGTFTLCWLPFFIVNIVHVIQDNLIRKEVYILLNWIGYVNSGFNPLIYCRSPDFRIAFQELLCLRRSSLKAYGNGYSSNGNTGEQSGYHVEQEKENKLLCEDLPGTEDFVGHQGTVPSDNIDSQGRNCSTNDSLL
Dynein transport = blocks dynein driven cargo transport along microtubules; 0.47% of 220,000 active; z-score, hits read low; AID 1381; 3617.4 mouse cells, GR-EGFP nuclear translocation imaging; test concentration mostly 20 µM; stimulated with dexamethasone, 1 µM; stronger effect = lower value;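 active = plate z-score of nuclear minus cytoplasmic receptor signal below a set negative limit, without overly bright fluorescence or cell loss, cut at about -3.5 in these data, passing the limit was not always enough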;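 also: z-score of nuclear minus cytoplasmic ring GR-EGFP intensity difference per well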
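Buffer or medium – tet-free medium with charcoal-stripped serum · Signal – automated 10x imaging of fixed Hoechst-stained cells · Also added – dexamethasone agonist, 1.0 µM final, for 30 min · Incubation – induction 48 h, compound 1 h, agonist 30 min · Read-out – GR-EGFP nuclear translocation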
pCIP destab = compounds decreasing mouse p/CIP protein stability; Q05BA5; F442A p/CIP-EGFP cells, EGFP fluorescence, 16 h; decrease of EGFP signal, % at 10 µM; 0.01% of 290,000 active;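 active = EGFP signal decrease of at least 30% at 10 µM or well 3 SD below plate mean, unless failing retest; inactive = the rest, including hits failing retest or dose response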
CHOP UPR activ = apoptotic UPR (CHOP) activation | CHO-CHOP luciferase reporter, luminescence; percent of tunicamycin response over DMSO baseline | activation, % at 10 µM | 0.34% of 330,000 active;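 active = at 10 µM dose, activation of 40% or more, normalized to positive control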;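 also: 100% = tunicamycin at 10 µg/mL and 0% = DMSO alone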
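Assay system: CHO cells with stable CHOP pathway luciferase reporter; Buffer or medium: F12 plus 10% serum; Times: 16-18 h cell attachment, then 6 h compound exposure, 37 °C; Signal: luciferase luminescence; Read-out basis: percent activation relative to tunicamycin control; Control set: tunicamycin high control, DMSO low control.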
UPR XBP1 act = adaptive UPR (XBP1) activation; CHO-XBP1 luciferase reporter, IRE1-XBP1 UPR activation, luminescence; percent of tunicamycin response, DMSO as zero; activation, % at 20 µM; 0.33% of 330,000 active; AID 463104;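 active = versus positive control, 20 µM dose yields 30% or more activation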;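 also: 100% = tunicamycin at 10 µg/mL and 0% = DMSO only wells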
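Material: CHO-XBP1 cells stably carrying IRE1-XBP1-driven luciferase reporter | Medium: F12 with 10% serum | Compound dosing: 20 µM single concentration, DMSO 1% | Incubation: Overnight seeding at 37 °C, 6 h compound treatment at 37 °C | Detection: Steady-Glo luminescence read | Read-out basis: % activation of reporter signal versus tunicamycin and DMSO controls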
UPR XBP1 confirm = adaptive UPR (XBP1) activation, confirmed. shares compounds with UPR XBP1 act. CHO-XBP1 IRE1-XBP1 luciferase reporter, luminescence. activation, % at 20 µM. 63% of 1,000 active. AID 485299;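 active = reporter signal at least 30% of the positive control's activation in two or more of four replicate wells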;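 also: plate controls were DMSO negative control for no effect and tunicamycin 10 µg/mL positive control for full effect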
An asterisk follows results filed as active; . = no result given.

SMILES | CHOP inhibitor | B2AR ag | Dynein transport | pCIP destab | CHOP UPR activ | UPR XBP1 act | UPR XBP1 confirm
CCC(=O)N/N=C/c1ccc(OS(=O)(=O)c2ccccc2)cc1 | 15 | 1 | 0.59 | -3 | 1 | 0 | .
CC(C)(C)c1ccc(C(=O)Nc2cccc([N+](=O)[O-])c2)cc1 | 51 | 0 | -0.38 | 6 | . | . | .
CC(C)CN1CCC(=O)N([C@H](CO)Cc2ccccc2)CC1 | . | -11 | . | -15 | 0 | -1 | .
Clc1ccc(-c2ccc(-c3nn4c(-c5ccco5)nnc4s3)o2)cc1 | . | 4 | 0.39 | . | 3 | 91* | 8
CC(C)(C)C(=O)NC(=S)NNC(=O)c1sc2ccccc2c1Cl | 110* | 8 | -0.0057 | 8 | 20 | 35* | 31*
COc1ccc(CNC(=O)c2ccccc2SCC(=O)NCc2ccco2)cc1 | . | 11 | . | . | 0 | -4 | .
CSc1ncccc1C(=O)OCC(=O)N1CCc2ccccc21 | . | -5 | . | . | 0 | 0 | .
CC(=O)c1cccc(Nc2nc(-c3cccc([N+](=O)[O-])c3)cs2)c1 | 55 | 10 | 0.91 | -3 | 5 | 43* | 32*
COc1ccc(-n2nc3c(N4CCC(C(=O)NCCc5ccccc5C)CC4)nnc(C)c3c2C)cc1 | . | 10 | . | -6 | 0 | 50* | 0
O=C1c2[nH]c(=O)[nH]c(=O)c2CN1Cc1ccccc1 | . | 0 | . | . | . | . | .
CC(C)(C)NC(=O)CCN(/N=C/c1ccccc1O)C1=NS(=O)(=O)c2ccccc21 | . | 18 | . | -1 | 0 | -3 | .
O=C(c1cc(COc2ccc3ncccc3c2)on1)N1CCC(O)CC1 | 22 | -2 | -1.3 | -15 | 2 | 0 | .
CC1CCN(c2cc(N3CCOCC3)c([N+](=O)[O-])cc2F)CC1 | 1 | -19 | 1.4 | -23 | -2 | -2 | .
CCCCSC(=S)NC1CCS(=O)(=O)C1 (stereo unspecified) | 11 | 2 | -1 | -9 | -2 | -5 | .
CCN1CCN(c2nc(-c3ccccn3)nc3ccccc23)CC1 | -21 | -7 | -0.31 | -4 | -1 | -2 | .
CNc1cc(CSc2ccc(Cl)cc2)nc(C)n1 | -15 | -4 | -0.066 | -6 | 5 | 1 | .
CCCc1nc(SCC(=O)N2CCc3ccccc32)c2c(=O)n(C)c(=O)n(C)c2n1 | . | . | . | -18 | . | . | .
Cc1cc(NC(=O)C(C)Oc2ccccc2)no1 (stereo unspecified) | . | 1 | . | -9 | 0 | 8 | .
CCCCN(CCCC)CC(O)COc1ccccc1Br (stereo unspecified) | 28 | 14 | 0.33 | -10 | -1 | -4 | .
CC1CCN(Cc2c(C(=O)N/N=C/c3ccc(C(F)(F)F)cc3)nnn2-c2nonc2N)CC1 | . | 4 | . | -1 | 4 | 30* | 40*
CCCNC(=O)c1ccc2c(=O)c(O)c(-c3ccc(OC)cc3)[nH]c2c1 | 39 | -3 | -0.6 | -16 | 3 | 63* | 56*
COc1ccc(C(=O)Nc2cccc(/C=C/c3nc4ccccc4c(=O)[nH]3)c2)cc1 | 91* | 9 | -0.61 | -2 | 5 | 52* | 69*
Cc1ccc(NC(=O)c2nc[nH]c2C(=O)NCCCNC(=O)c2[nH]cnc2C(=O)Nc2ccc(C)cc2)cc1 | . | 9 | . | . | 3 | 61* | 34*
O=C(CC(=O)Nc1cccc(F)c1)Nc1cccc(F)c1 | . | 1 | . | 3 | 4 | -3 | .
O=C(NCC1CC1)c1cccc2c1C(=O)c1ccc(-c3ccc(OC(F)(F)F)cc3)cc1S2(=O)=O | . | 0 | . | . | 20 | 41* | 42*
COc1ccc(N2CCN(Cc3nc(N)nc(Nc4ccc(C)c(Cl)c4)n3)CC2)cc1 | 60 | -2 | -0.21 | -2 | 0 | 33* | 62*
